Results on 76 compounds are retold here after PubChem BioAssay AID492974 (The Scripps Research Institute Molecular Screening Center, 2010).

For orientation: inhibition means the change of the read-out against control, counted positive when it falls.

This experiment concerns the target Aspartyl aminopeptidase (Plasmodium falciparum (isolate 3D7)) (UniProt Q8I2J3). In words: recombinant PfM18AAP inhibitors, late-stage follow-up, biochemical, fluorescence, powder samples, assay provider (AID 492974). Particulars: H-Glu-NHMec fluorogenic substrate, at 5 µM, stronger effect = higher value. The gist of the method:
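Test system: Recombinant PfM18AAP enzyme | Input: 1 µg/mL enzyme | Timing: 10 min preincubation, 30 min read | Measured by: Fluorescence, ex 370 nm / em 460 nm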

Active and inactive are the calls of the source.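 Rule for the calls: active = inhibition of the enzyme above 50%; inactive = the rest.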

Chain of Aspartyl aminopeptidase (Plasmodium falciparum (isolate 3D7)) (Q8I2J3 whole entry, looked up): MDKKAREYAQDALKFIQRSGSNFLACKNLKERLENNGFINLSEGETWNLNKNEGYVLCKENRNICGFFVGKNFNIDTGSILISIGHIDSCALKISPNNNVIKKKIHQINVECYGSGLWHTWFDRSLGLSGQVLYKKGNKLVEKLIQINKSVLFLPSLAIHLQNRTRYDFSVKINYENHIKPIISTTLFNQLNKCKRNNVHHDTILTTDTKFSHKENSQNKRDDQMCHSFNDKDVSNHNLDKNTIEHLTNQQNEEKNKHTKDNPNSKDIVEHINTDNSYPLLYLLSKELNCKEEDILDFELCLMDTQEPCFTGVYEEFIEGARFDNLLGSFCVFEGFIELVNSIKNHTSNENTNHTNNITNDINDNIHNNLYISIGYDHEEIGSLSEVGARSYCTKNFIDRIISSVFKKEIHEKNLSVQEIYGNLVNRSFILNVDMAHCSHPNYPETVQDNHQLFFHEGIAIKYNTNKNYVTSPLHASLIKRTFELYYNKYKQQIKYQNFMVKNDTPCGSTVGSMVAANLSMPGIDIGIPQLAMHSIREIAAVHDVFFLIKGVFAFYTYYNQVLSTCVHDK

Consider `Cc1ccc(Cl)cc1NC(=S)Nn1cnnc1`, for which the inhibition was 17% (inactive).

`CC1=NNC(=O)/C1=C\c1cn(-c2ccccc2)nc1-c1ccc(F)cc1`: the inhibition was 9% (inactive).

Turning to `O=C(Nn1cnnc1)c1csc2ccccc12`, the inhibition was 22% (inactive).

Take `Oc1cc(O)c2c(c1)O[C@H](c1ccc(O)c(O)c1)[C@H](O)C2`: the inhibition is 49% (inactive).

As for `Cc1cc(OCC(=O)Nn2cnnc2)ccc1Br`, the inhibition is 55%.

With `CN1C(=O)N(c2cccc3ccccc23)C(n2cncn2)C1(C)C` (stereo unspecified), the inhibition is 5% (inactive).

As to `O=C(CSc1nc2ccccc2c(=O)[nH]1)c1ccc(O)c(O)c1`, the inhibition is 10% (inactive).

On to `Br/C(C=Nn1cnnc1)=C\c1ccccc1`, for which the inhibition was 17% (inactive).

On to `O=C(Nc1cc(Cl)ccc1Cl)Nn1cnnc1`, for which the inhibition is 54%.

As to `Cc1nc(-c2ccc(O)c(O)c2)cs1`, the inhibition was 74%.

In the case of `COc1ccc(C(=O)n2cnnc2N)cc1`, the inhibition was 4% (inactive).

Take `Oc1ccc(-c2csc(-c3ccccc3)n2)cc1O`: the inhibition was 90%.

Turning to `O=C(NC(=S)Nn1cnnc1)c1ccccc1Br`, the inhibition was 15% (inactive).

As for `O=C(Nc1ccccc1Cl)Nn1cnnc1`, the inhibition is 35% (inactive).

As for `CCN(CC)S(=O)(=O)c1ccc(C(=O)Nn2cnnc2)cc1`, the inhibition is 26% (inactive).

Regarding `O=C(CSc1nnc(-c2ccccc2)o1)Nn1cnnc1`, the inhibition is 58%.

For `Nc1nncn1C(=O)CCCOc1ccc(Cl)cc1Cl`, the inhibition is 0% (inactive).

Turning to `O=c1c2c([N+](=O)[O-])cc([N+](=O)[O-])cc2sn1Cc1ccccc1`, the inhibition was 44% (inactive).

As to `Cc1cc(C)n2c(=S)[nH]nc2n1`, the inhibition was 30% (inactive).

For `O=C(O)c1ccc(O)c(O)c1`, the inhibition was 21% (inactive).

Turning to `O=[N+]([O-])c1cc([N+](=O)[O-])c2cccnc2c1Oc1ccccc1O`, the inhibition is 16% (inactive).

In the case of `COC(=O)CN(n1cnnc1)S(=O)(=O)c1ccccc1Cl`, the inhibition was 26% (inactive).

Turning to `COC(=O)c1cc(C(=O)Nn2cnnc2)cc([N+](=O)[O-])c1`, the inhibition was 48% (inactive).

Turning to `O=S(=O)(Nn1cnnc1)c1ccccc1`, the inhibition was 10% (inactive).

`COc1ccc(NC(=O)NNC(=O)CCc2ccc(O)c(O)c2)cc1OC`: the inhibition is 23% (inactive).

With `Cc1ccc([N+](=O)[O-])cc1-c1[nH]c(-c2ccc(O)c(O)c2)nc1-c1ccccc1`, the inhibition is 83%.

With `O=C(COc1ccccc1C(=O)N/N=C/c1ccc(O)c(O)c1)N/N=C/c1ccc(O)c(O)c1`, the inhibition is 76%.

For the compound `O=c1[nH]c(=S)[nH]c(O)c1/C=C1\C=c2ccccc2=N1`, the inhibition is 42% (inactive).

For the compound `COC(=O)CN(n1cnnc1)S(=O)(=O)c1ccccc1`, the inhibition is 0% (inactive).

Consider `O=c1[nH]c(CSc2ncn[nH]2)nc2ccccc12`, for which the inhibition is 0% (inactive).

For `Oc1ccc(-c2cn3ccccc3n2)cc1O`, the inhibition was 42% (inactive).

Turning to `O=C(Nc1cccc(Cl)c1Cl)Nn1cnnc1`, the inhibition was 29% (inactive).

Take `Oc1ccc(CCNc2c3ccccc3nc3ccccc23)cc1O`: the inhibition is 52%.

For `O=C(CSc1nn(-c2ccccc2)c(=S)s1)Nn1cnnc1`, the inhibition was 15% (inactive).

On to `CS(=O)(=O)c1ccc2c(c1)sc1nc(=O)c(/C=C3/C=CC(=O)C(O)=C3)c(N)n12`, for which the inhibition was 55%.

Consider `Cc1ccc(-n2c(O)c(/C=N/n3cnnc3)c3ccccc3c2=O)cc1`, for which the inhibition was 18% (inactive).

As for `Oc1ccc(/C=C/c2cc(O)cc(O)c2)cc1`, the inhibition is 50%.

On to `COc1cc(Br)cc(/C=N/c2ncn[nH]2)c1O`, for which the inhibition was 0% (inactive).

On to `OC(Cn1cnnc1)c1ccccc1` (stereo unspecified), for which the inhibition is 19% (inactive).

For the compound `Cc1ccc(NC(=S)Nn2cnnc2)c(C)c1`, the inhibition is 3% (inactive).

Turning to `CC(C)n1c(SCC(=O)Nc2nncs2)nnc1-c1ccco1`, the inhibition is 5% (inactive).

On to `Oc1ccc(-c2csc(-c3cccnc3)n2)cc1O`, for which the inhibition is 81%.

On to `CCc1ccccc1NC(=S)Nn1cnnc1`, for which the inhibition was 6% (inactive).

`Cc1c(Cl)cccc1NC(=O)Nn1cnnc1`: the inhibition was 10% (inactive).

Take `O=C(Nn1cnnc1)c1ccccc1-c1ccccc1`: the inhibition was 21% (inactive).

Take `Cc1cc(=O)[nH]c(SCC(=O)c2ccc(O)c(O)c2)n1`: the inhibition was 0% (inactive).

As to `O=c1c(O)c(-c2ccc(O)c(O)c2)oc2cc(O)cc(O)c12`, the inhibition is 43% (inactive).

For the compound `CCOC(=O)C1=C(CS(=O)(=O)c2ccc(F)cc2)NC(=O)NC1c1ccc(O)c(O)c1` (stereo unspecified), the inhibition is 58%.

In the case of `O=C(CNC(=O)c1ccccc1)NCCc1ccc(O)c(O)c1`, the inhibition was 50%.

Consider `O=C(Nc1ccc([N+](=O)[O-])cc1)Nn1cnnc1`, for which the inhibition is 59%.

In the case of `Cc1cc(C)cc(C(=O)n2cnnc2N)c1`, the inhibition was 0% (inactive).

`O=C(CSc1ncn[nH]1)Nc1nc(-c2ccccc2)ns1`: the inhibition was 7% (inactive).

For `COC(=O)CN(n1cnnc1)S(=O)(=O)c1ccc(C)cc1`, the inhibition was 0% (inactive).

Take `CN1CCc2cccc3c2[C@@H]1Cc1ccc(O)c(O)c1-3`: the inhibition was 35% (inactive).

In the case of `COc1cccc2c(SCC(=O)N/N=C/c3ccc(O)c(O)c3)cc(C)nc12`, the inhibition was 51%.

For `CC1(C)CC(=O)c2c(oc3cc(O)c(O)cc23)C1`, the inhibition is 29% (inactive).

As to `O=C(Nc1ccc(Cl)c(Cl)c1)Nn1cnnc1`, the inhibition was 63%.

With `COc1cc([N+](=O)[O-])ccc1NC(=O)Nn1cnnc1`, the inhibition was 4% (inactive).

Take `COc1cc([N+](=O)[O-])ccc1NC(=S)Nn1cnnc1`: the inhibition was 52%.

Take `CC1(C)CC2(CC(c3ccccc3F)c3ccc(O)c(O)c3O2)NC(=S)N1` (stereo unspecified): the inhibition was 50%.

For `NCCc1ccc(O)c(O)c1`, the inhibition was 40% (inactive).

As to `O=C(Nc1ccc(Br)cc1Cl)Nn1cnnc1`, the inhibition is 71%.

With `COc1ccc(Cl)cc1NC(=O)Nn1cnnc1`, the inhibition is 22% (inactive).

Turning to `COc1ccc2nc(C)cc(SCC(=O)N/N=C/c3ccc(O)c(O)c3)c2c1`, the inhibition was 63%.

As for `S=C(Nc1cc(Cl)ccc1Cl)Nn1cnnc1`, the inhibition was 24% (inactive).

Take `CCC(C)c1ccc(O)c(N)c1` (stereo unspecified): the inhibition was 65%.

For `Oc1ccc(C2=Nn3c(nnc3-c3ccco3)SC2)cc1O`, the inhibition is 52%.

Consider `O=C(CSc1ncn[nH]1)OCN1C(=O)c2ccccc2C1=O`, for which the inhibition was 0% (inactive).

As to `O=C(Nc1ccc(Cl)cc1Cl)Nn1cnnc1`, the inhibition is 48% (inactive).

Turning to `Cc1nc2ccccn2c1C(=O)NNC(=O)Nc1ccccc1`, the inhibition was 11% (inactive).

`O=C(Nc1cccc(C(F)(F)F)c1)Nn1cnnc1`: the inhibition is 27% (inactive).

As to `COc1cccc(-c2cc(C(=O)Nn3cnnc3)c3ccccc3n2)c1`, the inhibition was 25% (inactive).

As for `O=C(O)c1cn[nH]c1-n1cnnn1`, the inhibition was 2% (inactive).

As to `O=C(O)CSc1ncn[nH]1`, the inhibition is 0% (inactive).

Regarding `Cc1cccc(NC(=S)Nn2cnnc2)c1C`, the inhibition was 13% (inactive).

`Cc1ccc(Cl)cc1NC(=O)Nn1cnnc1`: the inhibition is 35% (inactive).
